From ChEMBL document CHEMBL1135602 (J Med Chem, 2002)
Where “and” joins values, the source holds several entries; their conditions need not be identical. Equal entries are not always repeated. Calls of active or inactive are those of the source. No cut-off for these calls is given here.

Test system: BC
Assay: Cytotoxicity against human breast cancer cells.
Type: functional, cell-based
Settings: not given

Structure (SMILES)	IC50 [µM]
CCc1nc(N)nc(N)c1-c1ccc(C(C)(C)C)cc1	56
COc1cc(Cc2cnc(N)nc2N)ccc1OCCCc1ccccc1	32
Nc1ncc(Cc2ccc(OCCCOc3cc(Cl)c(Cl)cc3Cl)cc2)c(N)n1	> 50
CCCOc1cc(Cc2cnc(N)nc2N)ccc1OCc1cc(OC)c(OC)c(OC)c1	56
CCOc1cc(Cc2cnc(N)nc2N)ccc1OCc1cc(OC)c(OC)c(OC)c1	139

Biological target: Bifunctional dihydrofolate reductase-thymidylate synthase (Plasmodium falciparum K1) (UniProt P13922)
Assay: Inhibition of S108N mutant dihydrofolate reductase (DHFR)relative to Tmp
Settings: not given
Outline: (§1)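 Assayed at 25 °C in 50 mM TES pH 7.0, 75 mM β-mercaptoethanol, 1 mg/mL BSA, with 100 µM H2folate and 100 µM NADPH. A340 was followed. Ki was derived from IC50 = Ki(1+[S]/Km), assuming competitive inhibition.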

Bifunctional dihydrofolate reductase-thymidylate synthase (Plasmodium falciparum K1), sequence (P13922 whole entry, looked up): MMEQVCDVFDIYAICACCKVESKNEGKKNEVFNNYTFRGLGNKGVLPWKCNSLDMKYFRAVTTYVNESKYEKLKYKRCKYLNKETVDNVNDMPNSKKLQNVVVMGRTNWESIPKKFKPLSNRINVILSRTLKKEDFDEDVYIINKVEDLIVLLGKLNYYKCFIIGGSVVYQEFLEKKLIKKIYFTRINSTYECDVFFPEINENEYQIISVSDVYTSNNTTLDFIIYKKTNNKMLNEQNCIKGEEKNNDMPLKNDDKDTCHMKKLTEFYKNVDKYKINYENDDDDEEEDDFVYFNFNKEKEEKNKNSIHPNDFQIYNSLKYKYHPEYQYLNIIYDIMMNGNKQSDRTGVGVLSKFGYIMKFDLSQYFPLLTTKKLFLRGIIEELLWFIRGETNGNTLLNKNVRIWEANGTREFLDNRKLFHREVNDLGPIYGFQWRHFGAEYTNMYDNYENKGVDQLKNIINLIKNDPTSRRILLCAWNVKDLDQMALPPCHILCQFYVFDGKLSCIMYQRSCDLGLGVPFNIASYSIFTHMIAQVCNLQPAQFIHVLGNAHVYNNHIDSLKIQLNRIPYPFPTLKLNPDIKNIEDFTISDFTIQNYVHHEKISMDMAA

Structure (SMILES)	Relative activity
COc1cc(Cc2cnc(N)nc2N)ccc1OCCCc1ccccc1	0.2
Nc1ncc(Cc2ccc(OCCCOc3cc(Cl)c(Cl)cc3Cl)cc2)c(N)n1	0.2

Biological target: Bifunctional dihydrofolate reductase-thymidylate synthase (Plasmodium falciparum K1) (UniProt P13922)
Assay: Inhibition of the wild-type dihydrofolate reductase (DHFR) relative to Pyr.
Settings: not given
Outline: as §1

Structure (SMILES)	Relative activity
CCc1nc(N)nc(N)c1-c1ccc(C(C)(C)C)cc1	1

Biological target: Bifunctional dihydrofolate reductase-thymidylate synthase (Plasmodium falciparum K1) (UniProt P13922)
Assay: Inhibition of the wild-type dihydrofolate reductase (DHFR) relative to Tmp
Settings: not given
Outline: as §1

Structure (SMILES)	Relative activity
COc1cc(Cc2cnc(N)nc2N)ccc1OCCCc1ccccc1	0.2
Nc1ncc(Cc2ccc(OCCCOc3cc(Cl)c(Cl)cc3Cl)cc2)c(N)n1	0.09

Biological target: T1, Dihydrofolate reductase (Homo sapiens) (UniProt P00374)
T1 sequence (whole entry): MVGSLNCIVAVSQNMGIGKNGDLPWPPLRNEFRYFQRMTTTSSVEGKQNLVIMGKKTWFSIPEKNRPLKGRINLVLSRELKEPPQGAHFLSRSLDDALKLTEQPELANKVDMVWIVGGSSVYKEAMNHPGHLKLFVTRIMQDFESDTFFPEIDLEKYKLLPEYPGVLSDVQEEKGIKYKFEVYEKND
Assay: Cytotoxicity by selective inhibition against human dihydrofolate reductase (DHFR);NA is no inhibition
Settings: not given

Structure (SMILES)	NI
CCCOc1cc(Cc2cnc(N)nc2N)ccc1OCc1cc(OC)c(OC)c(OC)c1	inactive
CCOc1cc(Cc2cnc(N)nc2N)ccc1OCc1cc(OC)c(OC)c(OC)c1	inactive

Biological target: Bifunctional dihydrofolate reductase-thymidylate synthase (Plasmodium falciparum K1, UniProt P13922)
Assay: Inhibition of the C59R+S108N mutant of dihydrofolate reductase (DHFR)
Settings: not given
Outline: (§2)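 Assay at 25 °C: 50 mM TES pH 7.0, 75 mM β-mercaptoethanol, 1 mg/mL BSA, 100 µM H2folate and 100 µM NADPH. NADPH oxidation followed at 340 nm. Ki derived from IC50 as Ki(1+[S]/Km), assuming competitive inhibition.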

Bifunctional dihydrofolate reductase-thymidylate synthase (Plasmodium falciparum K1, UniProt P13922), sequence (P13922 whole entry): as the sequence (P13922 whole entry, looked up) above

Structure (SMILES)	Ki [nM]
CCc1nc(N)nc(N)c1-c1ccc(C(C)(C)C)cc1	127
COc1cc(Cc2cnc(N)nc2N)ccc1OCCCc1ccccc1	44.2
Nc1ncc(Cc2ccc(OCCCOc3cc(Cl)c(Cl)cc3Cl)cc2)c(N)n1	39.1

Biological target: Bifunctional dihydrofolate reductase-thymidylate synthase (Plasmodium falciparum K1, UniProt P13922, S108N)
Assay: Inhibition of the S108N mutant of dihydrofolate reductase (DHFR)
Settings: not given
Outline: as §2

Bifunctional dihydrofolate reductase-thymidylate synthase (Plasmodium falciparum K1, UniProt P13922, S108N), sequence (P13922 whole entry, looked up, stated change not applied): as the sequence (P13922 whole entry, looked up) above

Structure (SMILES)	Ki [nM]
CCc1nc(N)nc(N)c1-c1ccc(C(C)(C)C)cc1	66.2
COc1cc(Cc2cnc(N)nc2N)ccc1OCCCc1ccccc1	26.6
Nc1ncc(Cc2ccc(OCCCOc3cc(Cl)c(Cl)cc3Cl)cc2)c(N)n1	23.5

Biological target: Bifunctional dihydrofolate reductase-thymidylate synthase (Plasmodium falciparum K1) (UniProt P13922)
Assay: Inhibition of the C59R+S108N mutant of dihydrofolate reductase (DHFR) relative to Pyr.
Settings: not given
Outline: as §1

Structure (SMILES)	Relative activity
CCc1nc(N)nc(N)c1-c1ccc(C(C)(C)C)cc1	2.4

Biological target: Bifunctional dihydrofolate reductase-thymidylate synthase (Plasmodium falciparum K1) (UniProt P13922)
Assay: Inhibition of the C59R+S108N mutant of dihydrofolate reductase (DHFR)relative to Tmp
Settings: not given
Outline: as §1

Structure (SMILES)	Relative activity
COc1cc(Cc2cnc(N)nc2N)ccc1OCCCc1ccccc1	0.2
Nc1ncc(Cc2ccc(OCCCOc3cc(Cl)c(Cl)cc3Cl)cc2)c(N)n1	0.2

Biological target: Bifunctional dihydrofolate reductase-thymidylate synthase (Plasmodium falciparum K1) (UniProt P13922)
Assay: Inhibition of the S108N mutant of dihydrofolate reductase (DHFR) relative to Pyr.
Settings: not given
Outline: as §1

Structure (SMILES)	Relative activity
CCc1nc(N)nc(N)c1-c1ccc(C(C)(C)C)cc1	2.3

Test system: KB
Assay: Cytotoxicity against human epidermoid carcinoma KB cell.
Type: functional, cell-based
Settings: not given

Structure (SMILES)	IC50 [µM]
CCc1nc(N)nc(N)c1-c1ccc(C(C)(C)C)cc1	87
COc1cc(Cc2cnc(N)nc2N)ccc1OCCCc1ccccc1	72
Nc1ncc(Cc2ccc(OCCCOc3cc(Cl)c(Cl)cc3Cl)cc2)c(N)n1	> 50
CCCOc1cc(Cc2cnc(N)nc2N)ccc1OCc1cc(OC)c(OC)c(OC)c1	180
CCOc1cc(Cc2cnc(N)nc2N)ccc1OCc1cc(OC)c(OC)c(OC)c1	102

Test system: Plasmodium falciparum
Assay: Relative antiplasmodial activity (IC50) compared to Pyr against Plasmodium falciparum K1CB1 DHFR double-mutant (C59R/S108N)
Type: functional
Settings: not given

Structure (SMILES)	Relative activity
CCc1nc(N)nc(N)c1-c1ccc(C(C)(C)C)cc1	0.1

Test system: Plasmodium falciparum
Assay: In vitro relative antiplasmodial activity (IC50) compared to Pyr against Plasmodium falciparum TM4/8.2 wild-type
Type: functional
Settings: not given

Structure (SMILES)	Relative activity
CCc1nc(N)nc(N)c1-c1ccc(C(C)(C)C)cc1	7.5

Test system: Plasmodium falciparum
Assay: In vitro antiplasmodial activity (IC50) against Plasmodium falciparum wtTM4/8.2
Type: functional, organism-based
Settings: not given

Structure (SMILES)	IC50 [nM]
CCc1nc(N)nc(N)c1-c1ccc(C(C)(C)C)cc1	600
COc1cc(Cc2cnc(N)nc2N)ccc1OCCCc1ccccc1	3000
Nc1ncc(Cc2ccc(OCCCOc3cc(Cl)c(Cl)cc3Cl)cc2)c(N)n1	3000

Test system: Vero
Assay: Cytotoxicity by the selective inhibition against African green monkey kidney […] (vero cells).
Type: functional, cell-based
Settings: Chlorocebus sabaeus

Structure (SMILES)	IC50 [µM]
CCc1nc(N)nc(N)c1-c1ccc(C(C)(C)C)cc1	100
COc1cc(Cc2cnc(N)nc2N)ccc1OCCCc1ccccc1	200
Nc1ncc(Cc2ccc(OCCCOc3cc(Cl)c(Cl)cc3Cl)cc2)c(N)n1	45
CCCOc1cc(Cc2cnc(N)nc2N)ccc1OCc1cc(OC)c(OC)c(OC)c1	13
CCOc1cc(Cc2cnc(N)nc2N)ccc1OCc1cc(OC)c(OC)c(OC)c1	34

Test system: Bifunctional dihydrofolate reductase-thymidylate synthase (Plasmodium falciparum K1), P13922 [UNDEFINED MUTATION]
Assay: Ratio of Inhibition of the S108N mutant of dihydrofolate reductase (DHFR) to inhibition of wild type dihydrofolate reductase.
Settings: not given

Bifunctional dihydrofolate reductase-thymidylate synthase (Plasmodium falciparum K1), P13922 [UNDEFINED MUTATION], sequence (P13922 whole entry, looked up, stated change not applied): as the sequence (P13922 whole entry, looked up) above

Structure (SMILES)	Ratio
CCc1nc(N)nc(N)c1-c1ccc(C(C)(C)C)cc1	110
COc1cc(Cc2cnc(N)nc2N)ccc1OCCCc1ccccc1	14.8
Nc1ncc(Cc2ccc(OCCCOc3cc(Cl)c(Cl)cc3Cl)cc2)c(N)n1	26.1

Test system: Plasmodium falciparum
Assay: IC50 ratio against Plasmodium falciparum K1CB1/TM4
Type: functional
Settings: not given

Structure (SMILES)	Ratio
CCc1nc(N)nc(N)c1-c1ccc(C(C)(C)C)cc1	6.5
COc1cc(Cc2cnc(N)nc2N)ccc1OCCCc1ccccc1	3.9
Nc1ncc(Cc2ccc(OCCCOc3cc(Cl)c(Cl)cc3Cl)cc2)c(N)n1	1.2

Test system: not listed separately
Assay: Safety ratio is cytotoxicity to BC cells/IC50 K1
Type: toxicity, cell-based
Settings: human, BC cells (breast cancer); read-out: Safety ratio
Outline: (§3)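 Safety ratio is the mammalian-cell cytotoxicity IC50 (vero, KB or BC cells) divided by the antiplasmodial IC50 against P. falciparum K1CB1 (C59R+S108N DHFR). Parasites were grown in human erythrocytes (1.5% suspension, 1-2% parasitemia) at 37 °C, 3% CO2, with drug dilutions at 0.1% DMSO final. After 24 h, [3H]hypoxanthine was added for a further 18-24 h. IC50 came from sigmoidal incorporation curves.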

Structure (SMILES)	selectivity ratio
COc1cc(Cc2cnc(N)nc2N)ccc1OCCCc1ccccc1	2.7

Test system: not listed separately
Assay: Safety ratio is cytotoxicity to BC cells/IC50 K1.
Type: toxicity, cell-based
Settings: human, BC cells (breast cancer); read-out: Safety ratio
Outline: (§4)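 Ratio of the cytotoxicity IC50 (vero, KB or BC cells, Skehan protocol) to the antiplasmodial IC50 against K1CB1 (C59R+S108N DHFR). […] Label was added at 24 h and cultures ran a further 18-24 h. Final DMSO was 0.1%.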

Structure (SMILES)	selectivity ratio
CCc1nc(N)nc(N)c1-c1ccc(C(C)(C)C)cc1	14.4

Test system: not listed separately
Assay: Safety ratio is cytotoxicity to KB cells/IC50 K1
Type: toxicity, cell-based
Settings: human, KB cells (epidermoid carcinoma); read-out: Safety ratio
Outline: as §3

Structure (SMILES)	selectivity ratio
COc1cc(Cc2cnc(N)nc2N)ccc1OCCCc1ccccc1	6

Test system: not listed separately
Assay: Safety ratio is cytotoxicity to KB cells/IC50 K1.
Type: toxicity, cell-based
Settings: human, KB cells (epidermoid carcinoma); read-out: Safety ratio
Outline: as §4

Structure (SMILES)	selectivity ratio
CCc1nc(N)nc(N)c1-c1ccc(C(C)(C)C)cc1	22

Test system: not listed separately
Assay: Safety ratio is cytotoxicity to KB cells/IC50 TM4.
Type: toxicity, cell-based
Settings: human, KB cells (epidermoid carcinoma); read-out: Safety ratio
Outline: (§5)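 Ratio of the cytotoxicity IC50 (KB or BC cells, Skehan protocol) to the antiplasmodial IC50 against TM4/8.2 (wild-type DHFR). […] Label was added after 24 h and cultures ran a further 18-24 h.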

Structure (SMILES)	selectivity ratio
CCc1nc(N)nc(N)c1-c1ccc(C(C)(C)C)cc1	145
COc1cc(Cc2cnc(N)nc2N)ccc1OCCCc1ccccc1	24

Test system: not listed separately
Assay: Safety ratio is cytotoxicity to vero cells/IC50 K1
Type: toxicity, cell-based
Settings: monkey
Outline: as §4

Structure (SMILES)	selectivity ratio
Nc1ncc(Cc2ccc(OCCCOc3cc(Cl)c(Cl)cc3Cl)cc2)c(N)n1	13

Test system: not listed separately
Assay: Safety ratio is cytotoxicity to vero cells/IC50 K1.
Type: toxicity, cell-based
Settings: monkey, read-out: Safety ratio
Outline: as §4

Structure (SMILES)	selectivity ratio
COc1cc(Cc2cnc(N)nc2N)ccc1OCCCc1ccccc1	17

Test system: not listed separately
Assay: Safety ratio is cytotoxicity to vero cells/IC50 KI.
Type: toxicity, cell-based
Settings: monkey, read-out: Safety ratio
Outline: as §3

Structure (SMILES)	selectivity ratio
CCc1nc(N)nc(N)c1-c1ccc(C(C)(C)C)cc1	26

Test system: Plasmodium falciparum
Assay: Safety ratio as cytotoxicity in vero cells relative to IC50 TM4
Type: functional
Settings: not given

Structure (SMILES)	Safety ratio
CCc1nc(N)nc(N)c1-c1ccc(C(C)(C)C)cc1	172
COc1cc(Cc2cnc(N)nc2N)ccc1OCCCc1ccccc1	67
Nc1ncc(Cc2ccc(OCCCOc3cc(Cl)c(Cl)cc3Cl)cc2)c(N)n1	15 and >17

Test system: Bifunctional dihydrofolate reductase-thymidylate synthase (Plasmodium falciparum K1), P13922 [UNDEFINED MUTATION]
Assay: Ratio of Inhibition of the C59R+S108N mutant of dihydrofolate reductase (DHFR) to inhibition of wild type dihydrofolate reductase.
Settings: not given

Structure (SMILES)	Ratio
CCc1nc(N)nc(N)c1-c1ccc(C(C)(C)C)cc1	212
COc1cc(Cc2cnc(N)nc2N)ccc1OCCCc1ccccc1	24.5
Nc1ncc(Cc2ccc(OCCCOc3cc(Cl)c(Cl)cc3Cl)cc2)c(N)n1	43.4

Test system: not listed separately
Assay: Safety ratio is cytotoxicity to BC cells/IC50 TM4.
Type: toxicity, cell-based
Settings: human, BC cells (breast cancer); read-out: Safety ratio
Outline: as §5

Structure (SMILES)	selectivity ratio
CCc1nc(N)nc(N)c1-c1ccc(C(C)(C)C)cc1	93.3
COc1cc(Cc2cnc(N)nc2N)ccc1OCCCc1ccccc1	11

Test system: not listed separately
Assay: Safety ratio is cytotoxicity to vero cells/IC50 k1.
Type: toxicity, cell-based
Settings: monkey, read-out: Safety ratio
Outline: as §4

Structure (SMILES)	selectivity ratio
Nc1ncc(Cc2ccc(OCCCOc3cc(Cl)c(Cl)cc3Cl)cc2)c(N)n1	13
